Source: PubChem
ERAP1 HTS inh: inhibitors of human ERAP1 aminopeptidase; 340,000 compounds, 0.15% hits; recombinant ERAP1, Leu-AMC fluorescence, 60 min; inhibition, % at 10.7 µM; Q9NZ08;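 active = mean replicate inhibition of at least 30%, or all replicates individually reaching that 30% level; inactive = mean below 30% and not every replicate reaching it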
RAD52 anneal inh: blocks human RAD52 DNA annealing; P43351; 360,000 compounds, 0.46% hits; inhibition, % at 18.7 µM; AID 651710; recombinant RAD52 DNA annealing, FRET fluorescence;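 active = every replicate showing at least 50% inhibition; inconclusive = mean inhibition at least 50% but not in every replicate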
AF4-AF9 inh: blocks AF4 peptide binding to human AF9. AlphaScreen, biotin-AF4 peptide binding to FLAG-AF9. P42568. AID 651704. inhibition, % at 10 µM. 350,000 compounds, 0.47% hits;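 active = every replicate reaching a set inhibition limit, whatever the replicate mean, cut at about 25% in these data; inconclusive = mean inhibition reaches that limit but some replicates miss it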
Target sequence (P42568 whole entry, looked up): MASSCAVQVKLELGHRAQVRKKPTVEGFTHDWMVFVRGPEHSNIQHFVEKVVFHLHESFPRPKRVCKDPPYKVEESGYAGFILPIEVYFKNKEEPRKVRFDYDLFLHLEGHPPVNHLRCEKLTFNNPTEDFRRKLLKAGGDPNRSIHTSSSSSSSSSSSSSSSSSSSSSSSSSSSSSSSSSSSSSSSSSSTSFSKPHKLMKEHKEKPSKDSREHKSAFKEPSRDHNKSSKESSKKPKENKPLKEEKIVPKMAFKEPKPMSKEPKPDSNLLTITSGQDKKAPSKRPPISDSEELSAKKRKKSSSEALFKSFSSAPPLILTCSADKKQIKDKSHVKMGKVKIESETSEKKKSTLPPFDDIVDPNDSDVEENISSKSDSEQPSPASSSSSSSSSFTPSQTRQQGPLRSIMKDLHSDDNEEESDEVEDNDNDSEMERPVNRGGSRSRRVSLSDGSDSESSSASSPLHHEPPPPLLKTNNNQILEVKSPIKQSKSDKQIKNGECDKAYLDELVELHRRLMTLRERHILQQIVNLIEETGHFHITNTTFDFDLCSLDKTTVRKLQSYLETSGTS
GSIS activator: GLuc luminescence reporter in INS-1E cells, primary screen for activators of glucose-dependent secretion of insulin. 370,000 compounds, 0.61% hits. activation, % at 16.6 µM. INS-1E GLuc reporter insulin secretion, 2-3 h. AID 743287;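 active = lowest replicate activation of at least 40%, so every replicate reaches that level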
S100A4 MyoIIA: blocks human S100A4 binding to myosin IIA peptide; S100A4/TAMRA-MyoIIA peptide fluorescence polarization; inhibition, % at 10.7 µM; 360,000 compounds, 0.14% hits; AID 652163;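 active = mean inhibition of at least 70% across replicates, with every replicate also reaching that level; inconclusive = mean inhibition reaches 70% but some replicates fall short; inactive = mean inhibition below 70%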
Target sequence (P26447 whole entry, looked up): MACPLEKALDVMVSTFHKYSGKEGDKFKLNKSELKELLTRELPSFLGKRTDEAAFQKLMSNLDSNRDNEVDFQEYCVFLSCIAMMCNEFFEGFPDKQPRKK
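Material: S100A4 monomer protein | Medium: HEPES pH 7.2 with CaCl2, KCl, NaCl, DTT, Triton | Reagent: Labelled myosin peptide probe, 5 nM | Doses: One dose per compound | Times: 5 min incubation before reading | Benchmarks: Neutral control DMSO, positive control TFP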
AlphaScreen intf: interferes with the AlphaScreen assay signal; AID 720494; AlphaScreen interference counter-screen, signal luminescence; AC50, µM (titrated, usually from 12 µM); shares compounds with AF4-AF9 inh; 530 compounds, 45% hits; cut-off not given, nearly all actives have AC50 up to about 14 µM
DNA binder FP: counter-screen for RAD52 inhibitors: DNA binding compounds | Salmon sperm DNA/acridine orange FP displacement | shares compounds with RAD52 anneal inh | 1,000 compounds, 8% hits | AC50, µM | AID 652128;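 active = fitted half-maximal concentration for signal loss at or below twice the highest dose tested, in every separate run, actives reach about 64 µM in these data; inconclusive = runs disagree, or flat partial signal loss, or poor fit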
Large screens that a line does not name were inactive (follow-up assays come after a bar, where shown); ! = not active in a repeat. Rows were chosen to be rich in hits. Some 1.5% of all compounds tested hit in one or more screens of this group.

CC(C)NC(=O)N(C)C[C@H]1Oc2ncc(C#CC3CCCC3)cc2C(=O)N([C@@H](C)CO)C[C@H]1C	none
O=C(Nc1ccccc1N1CCCC1)c1cccc(-c2cc3ccccc3oc2=O)c1	none (no result: ERAP1 HTS inh, RAD52 anneal inh, AF4-AF9 inh, S100A4 MyoIIA)
COc1ccc(NC(=O)N2CC3(C2)CN(C(=O)C2CCC2)[C@H](CO)c2c3c3ccc(OC)cc3n2C)cc1	none
CN(C)c1ccc(C(CN)c2c[nH]c3ccccc23)cc1 (stereo not given)	RAD52 anneal inh 84, AF4-AF9 inh 30 | AlphaScreen intf inactive | DNA binder FP inactive
CO[C@@H]1CN(C)C(=O)c2cc(NC(=O)CC(F)(F)F)ccc2OC[C@H](C)N(S(=O)(=O)c2cn(C)cn2)C[C@@H]1C	none
C#CCOCCOCCOCCNc1nc(N2CCN(C(=O)[C@H](CCCN=C(N)N)n3cc(C(N)[C@@H](C)CC)nn3)CC2)nc(N2CCN(C(=O)[C@H](CCCCN)n3cc([C@@H](N)CC(N)=O)nn3)CC2)n1 (stereo not given in full)	RAD52 anneal inh 66, AF4-AF9 inh 37 | AlphaScreen intf inactive | DNA binder FP inactive
Cn1c(SCC(=O)N2c3ccccc3Sc3ccc(Cl)cc32)nnc1-c1ccco1	AF4-AF9 inh inconclusive | AlphaScreen intf inactive
COc1cccc(-c2ccc3n(c2=O)C[C@@H]2[C@@H](CO)[C@H](C(=O)N(C)C)[C@H]3N2CC2CC2)c1	none
C[C@H](CO)N1C[C@H](C)[C@H](CN(C)C(=O)Nc2ccc3c(c2)OCO3)Oc2ccc(NC(=O)Cc3ccccc3)cc2CC1=O	none
C[C@H](CO)N1C[C@H](C)[C@@H](CN(C)Cc2ccc(Cl)c(Cl)c2)Oc2ccc(N(C)C)cc2CC1=O	AF4-AF9 inh 40 | AlphaScreen intf inactive
CCN(CC)CC(O)Cn1c(C)c(-c2ccccc2)c2cc([N+](=O)[O-])ccc21 (stereo not given)	RAD52 anneal inh 64, AF4-AF9 inh 37 | DNA binder FP inactive
COc1ccc(S(=O)(=O)N[C@@H]2CC[C@H](CC(=O)NCCc3ccccc3)O[C@H]2CO)cc1	none
CC(=O)Nc1c(-c2ccccc2)nc2ccc(Cl)cn12	none (no result: ERAP1 HTS inh, GSIS activator)
COc1cccc(-c2ccc3c(c2)[C@H]2[C@H](CCN2Cc2ccccc2OC)[C@H](CO)N3)c1	none
CCOC(=O)c1c(NC(=S)Nc2ccccc2)sc(C)c1C	none
COc1ccc(N2CCN(C(=O)C3CCCN(S(=O)(=O)c4c(C)noc4C)C3)CC2)cc1 (stereo not given)	AF4-AF9 inh 28 (no result: ERAP1 HTS inh) | AlphaScreen intf inactive
C/C(=N\NC(=O)c1nnn(-c2nonc2N)c1CN1CCCCCC1)c1ccc(Br)cc1	none
COc1ccc(N=C2S/C(=C\c3ccc(Cl)c([N+](=O)[O-])c3)C(=O)N2CCN(C)C)cc1	RAD52 anneal inh 53, AF4-AF9 inh 26 | AlphaScreen intf 6.7µM | DNA binder FP inactive
COc1ccc2c3c(n(C)c2c1)[C@H](CO)N(C(=O)C1CC1)CC31CN(Cc2cccc(F)c2)C1	none
C[C@@H]1CN([C@@H](C)CO)C(=O)c2cc(NC(=O)Nc3ccc(F)cc3)ccc2O[C@@H](C)CCCCO[C@H]1CN(C)Cc1ccncc1	none (no result: ERAP1 HTS inh, RAD52 anneal inh, AF4-AF9 inh, S100A4 MyoIIA)
CCN(CC)c1ccc(C(=C2C=CC(=[N+](CC)CC)C=C2)c2ccc(N(CC)CC)cc2)cc1	RAD52 anneal inh 52, AF4-AF9 inh 98 (no result: GSIS activator) | AlphaScreen intf 0.26µM | DNA binder FP inactive
COc1ccc2c3c(n(C)c2c1)[C@H](CO)N(C(=O)Nc1ccc(F)cc1)CC31CCN(C(=O)NC2CCCC2)CC1	none
O=[N+]([O-])c1ccc(Nc2ccccc2)c2nonc12	none
CCN1CCN(Cc2ccc(NC(=O)c3cc(NC(=O)c4nccnc4N)cc(OC)c3)cc2C(F)(F)F)CC1	AF4-AF9 inh inconclusive | AlphaScreen intf inactive
CCOc1ccc(Nc2nc(NCC3CCCO3)c3ccccc3n2)cc1 (stereo not given)	AF4-AF9 inh 28 | AlphaScreen intf inactive
COc1cccc(-c2nc(C(=O)NCCCN3CCOCC3)cc3c2[nH]c2ccccc23)c1	RAD52 anneal inh 59 | DNA binder FP inactive
CN1CCN(CCCCOc2ccccc2C=O)CC1	RAD52 anneal inh 87, AF4-AF9 inh 33 | AlphaScreen intf inactive | DNA binder FP inactive
CN(C)CCNC(=O)c1cccc(-c2cc(NC=O)c3ncc(-c4cccc(C(F)(F)F)c4)n3c2)c1	RAD52 anneal inh 74, AF4-AF9 inh 36, GSIS activator 124 | AlphaScreen intf inactive | DNA binder FP inactive
CO[C@H]1CN(C)C(=O)c2cc(NC(=O)c3cnccn3)ccc2OC[C@H](C)N(CC2CC2)C[C@H]1C	none
CCN1CCN(Cc2c(C(=O)N/N=C(\C)c3ccc(Cl)cc3)nnn2-c2nonc2N)CC1	RAD52 anneal inh 94.0 | DNA binder FP inactive
Cn1c(SCC(=O)N2c3ccccc3Sc3ccccc32)nc2ccccc21	none
C[C@@H]1CCCCO[C@H](CN(C)Cc2ccc(Cl)c(Cl)c2)[C@@H](C)CN([C@H](C)CO)C(=O)c2cc(N(C)C)ccc2O1	AF4-AF9 inh 50! | AlphaScreen intf inactive
CCOC(=O)c1ccccc1NC(=O)COC(=O)CCNS(=O)(=O)c1ccccc1	none
CC(=O)c1ccc2c(c1)N(CCCN(C)C)c1ccccc1S2	none
Cc1c(C)n(Cc2ccccc2)c2ccc(C(=O)OCCN(C)C)cc12	RAD52 anneal inh 66, AF4-AF9 inh 28 | AlphaScreen intf inactive | DNA binder FP inactive
CCOc1ccc(Nc2ccc([N+](=O)[O-])c3nonc23)cc1	AF4-AF9 inh 29 | AlphaScreen intf inactive
OC(CNCCc1ccccc1)COc1ccc(OCC(O)CNCCc2ccccc2)cc1 (stereo not given)	none (no result: GSIS activator)
Cc1cccc(NC(=O)CSc2cn[nH]n2)c1	none
CCOC(=O)/C(C#N)=C/c1c(N2CCN(Cc3ccc4c(c3)OCO4)CC2)nc2c(C)cccn2c1=O	AF4-AF9 inh 39 | AlphaScreen intf inactive
COc1ccc2c(c1)[C@@]1(OCCC=C[C@H]1C)C(=O)N2C/C=C(\C)CCC=C(C)C	none (no result: AF4-AF9 inh)
N#C/C(N=Nc1ccccc1O)=N\Nc1ccccc1O	AF4-AF9 inh 34 (no result: ERAP1 HTS inh) | AlphaScreen intf 8.5µM
Cc1ccc(S(=O)(=O)Nc2ccc(O)c3ncccc23)cc1	AF4-AF9 inh 26
CN(C)CCCNC(=O)c1ccc(-c2cc(O)c3ncccc3c2)cc1	RAD52 anneal inh 101, AF4-AF9 inh 87 (no result: GSIS activator) | AlphaScreen intf 1.8µM | DNA binder FP inactive
COc1cccc2sc(N(CCCN(C)C)C(=O)c3ccc(S(=O)(=O)N4CCCc5ccccc54)cc3)nc12	AF4-AF9 inh 36 | AlphaScreen intf inactive
